{"source": "paper PMC2764440", "about": "(Nucleic Acids Research, 2009)", "key": {"CD4+ T-cells": {"tested_on": "CD4+ T-cells", "assay": "T-cell proliferation assay", "type": "cell-based, mouse", "conditions": "1-MT 0.75 mM", "method_in_brief": "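CD4+ responder T cells from C3H mouse spleens (10^5/well, anti-CD3/CD28 bead-stimulated) were co-cultured 3 days with 5 × 10^4 mitomycin C-treated (40 µg/ml, 30 min) MCEC. The MCEC were untransfected or transfected with test peptide carrying IDO or GFP plasmid, with or without 0.75 mM final 1-methyl-dl-tryptophan. [3H]thymidine (1 µCi/well) was added and incorporation was counted 16 h later.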"}, "MCEC [1]": {"tested_on": "MCEC", "assay": "Inhibitor studies: uptake of F complexes", "type": "cell-based", "conditions": "Mus musculus, read-out: reduction (inhibition) of uptake of F complexes", "method_in_brief": "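Mouse corneal endothelial cells (MCEC; DMEM, 10% FBS, full serum) were seeded at 2.2 × 10^5/well one day before. Complexes of test peptide with Cy5-labelled luciferase plasmid were formed in 10 mM phosphate buffer pH 7.0, added with inhibitor at non-toxic working levels, and incubated 3 h at 37°C. Cells were washed, trypsinised and read by flow cytometry (mean fluorescence, 10 000 gated cells), relative to vehicle (DMSO or water) = 100%.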"}, "MCEC [2]": {"tested_on": "MCEC", "assay": "Inhibitor studies: luciferase gene expression mediated by F complexes", "type": "cell-based, mouse"}}}
{"smiles": "Cn1cc(CC(N)C(=O)O)c2ccccc21", "note": "(racemic) [1-MT, 1-methyl-DL-tryptophan]", "values": [{"measurement": "effect on the inhibition of T-cell proliferation by IDO-transfected MCEC", "setting": "CD4+ T-cells", "value": "reversed"}]}
{"smiles": "CCN(c1nc(N)c(C(=O)NC(=N)N)nc1Cl)C(C)C", "note": "[EIPA, 5-(N-ethyl-N-isopropyl)amiloride]", "values": [{"measurement": "inhibition at 25 µg/mL", "setting": "MCEC [1]", "value": 32.9, "unit": "%"}]}
{"smiles": "CCCCC[C@@H](O)[C@H]1C(=O)O[C@H](C)[C@@H](O)/C=C/C=C/C=C/C=C/C=C(\\C)[C@@H](O)C[C@H](O)C[C@H](O)C[C@H](O)C[C@H](O)C[C@H](O)C[C@@H]1O", "note": "[Filipin, filipin III]", "values": [{"measurement": "inhibition at 1 µg/mL", "setting": "MCEC [1]", "value": 48.6, "unit": "%"}]}
{"smiles": "C=C1[C@@H](C)[C@H]2[C@H](Cc3ccccc3)NC(=O)[C@]23[C@H](OC(C)=O)/C=C/[C@@](C)(O)C(=O)[C@@H](C)C/C=C/[C@H]3[C@@H]1O", "note": "[cytochalasin, cytochalasin D]", "values": [{"measurement": "inhibition at 5 µg/mL", "setting": "MCEC [1]", "value": 58.5, "unit": "%"}]}
{"smiles": "O=C(N/N=C/c1ccc(O)c(O)c1)c1cc2ccccc2cc1O", "note": "[dynasore]", "values": [{"measurement": "inhibition at 6.8 µg/mL", "setting": "MCEC [1]", "value": 64.7, "unit": "%"}, {"measurement": "toxicity during the longer incubation period used for gene expression assays", "setting": "MCEC [2]; dynasore 6.8 µg/ml, MCEC", "value": "pronounced toxicity"}]}
{"smiles": "COC(=O)Nc1nc2ccc(C(=O)c3cccs3)cc2[nH]1", "note": "[nocodazole]", "values": [{"measurement": "inhibition at 4.5 µg/mL", "setting": "MCEC [1]", "value": 58.2, "unit": "%"}, {"measurement": "increase of gene expression mediated by F complexes", "setting": "MCEC [2]; nocodazole 4.5 µg/ml, N/P 20, luciferase 72 h later, relative to vehicle control", "value": 2.35, "unit": "times"}]}
